Bioassay records: PubChem, SRMLSC
Shown is part of a subset that was picked to be rich in hits.
HCT116 bCat-KO: primary screen for growth suppressors in beta-catenin knockout HCT116 cells (colon tumor, human). HCT116 beta-catenin knockout viability, CellTiter-Glo, 60 h; hits give low values. viability, % at 10 µM. 1.5% of 140,000 active. AID 818, 2007;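 active means viability at or under a set limit, the compound median less 4 SD, cut at about 6% in these data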;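 further: 0% = Hyamine 1622 control at 20 µM and 100% = untreated cell control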
H69AR inhibit: proliferation blockers of H69AR lung cancer cells, primary screen, cell-based, human, 86K library. viability, % at 10 µM. H69AR lung tumor viability, ATP luminescence, 72 h; hits give low values. 6% of 85,000 active. AID 598, 2007;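 active means viability at or below 40%; inactive means viability above 40%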;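 further: multidrug resistant small cell line overexpressing MRP-1 efflux transporter; 100% = mean luminescence of untreated control wells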
Fibroblast inh: antiproliferative effect on LL 47 fibroblasts – human, LL 47 cells, CellTiter-Glo luminescence, primary screen; LL 47 human lung fibroblast viability, ATP luminescence; hits give low values; viability, % at 10 µM; 1.1% of 85,000 active;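 active means viability at or below 50% in the single dose screen; inactive means viability above 50%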;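 further: compound exposure lasted 72 h before the ATP readout; 100% = median luminescence of untreated cell-only wells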
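Material: Human LL 47 lung fibroblast cells | Input: 1,150 cells/well | Buffer or medium: IMEM plus 15% FBS | Compound dosing: 0.1% DMSO in all compound wells | Times: Overnight cell rest, 72 h compound treatment at 37 °C | Signal: CellTiter-Glo luminescence measuring cellular ATP | Measure: % viability versus median cells-only luminescence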
HCT116 PTEN-null: growth suppression of PTEN-null HCT116, primary screen, cell-based, CellTiter-Glo; HCT116 PTEN-null viability, 60 h; hits give low values; viability, % at 10 µM; 1.2% of 140,000 active; AID 827, 2007;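 active means viability at or below a set limit, 4 SD under the median of all tested compounds, cut at about 3.7% in these data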;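 further: PTEN knockout HCT116 line with beta catenin targeted HCT116 as companion control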
HUVEC prolif 384: inhibitors of HUVEC proliferation, primary screen, cell-based, 384-well. 1.1% of 86,000 active. viability, % at 10 µM (by protocol). CellTiter-Glo luminescence, 72 h; hits give low values;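 active means viability at or below 30%; inactive means viability above 30%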;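 further: 100% = median luminescence of DMSO-only cell control wells on each plate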
An asterisk follows results filed as active; · = no result given.

SMILES | HCT116 bCat-KO | H69AR inhibit | Fibroblast inh | HCT116 PTEN-null | HUVEC prolif 384
CC(=O)O[C@@H]1C[C@H]2C(C)(C)C(=O)C=C[C@]2(C)[C@H]2CC[C@@]3(C)[C@H](c4ccoc4)OC(=O)[C@H]4O[C@]43[C@@]21C | 3.9* | · | · | 4 | ·
O=C(Nc1nc(-c2ccccc2)cs1)C1COc2ccccc2O1 (centres undefined) | 81 | 97 | 111 | 81 | 94
COc1ccccc1OCC(=O)OC/C(O)=C(\C#N)c1nc2ccccc2[nH]1 | 5.5* | · | · | 2.2* | ·
CC(/C=C/c1ccc2c(c1)OCO2)=N/NC(=O)C1COc2ccccc2O1 (centres undefined) | 87 | · | · | 81 | ·
CCSc1nnc(NC(=O)c2ccccn2)s1 | 11 | 18* | · | 7 | 45
O=S(=O)(c1cccc(-c2nc3ccccc3s2)c1)N1CCOCC1 | 90 | 95 | 98 | 86 | 101
COc1ccc(CCn2c(N3CCN(Cc4ccccc4)CC3)nc3c2c(=O)[nH]c(=O)n3C)cc1 | 99 | 33* | 98 | 91 | 85
C=CCOC(=O)/C(=C\C=C\c1ccccc1)NC(=O)c1ccccc1 | 89 | · | · | 83 | ·
O=C1c2ccccc2C(=O)C1c1ccc2ccccc2n1 | 86 | 28* | 62 | 80 | 39
CCC1CCC/C1=N\NC(=O)c1cc(C)[nH]n1 (centres undefined) | 108 | · | · | 94 | ·
COc1ccc(-n2c(SCC(=O)Nc3ccc4c(c3)OCO4)nc3ccccc3c2=O)cc1 | 96 | 95 | 99 | 86 | 85
CC(C)CCn1cnc2c(c1=O)c1nc3ccccc3nc1n2Cc1ccc2c(c1)OCO2 | 79 | 30* | 88 | 80 | 86
Cc1ccc(C)c(NC(=O)C(Sc2nnc(-c3cccs3)o2)c2ccccc2)c1 (centres undefined) | 84 | · | · | 86 | ·
CCOc1cc(C=O)ccc1OS(=O)(=O)c1ccc(NC(C)=O)cc1 | 91 | · | · | 85 | ·
Cc1ccc(-c2cc(-c3ccc(F)cc3)nc(N)c2C#N)o1 | 49 | 14* | 93 | 53 | 68
CCOC(=O)N1C=CC(C)=C[C@@H]2[C@@H](N3C(=O)c4ccccc4C3=O)C(=O)N21 | 100 | · | · | 99 | ·
COc1ccccc1-c1c(C)nn2c(N3CCC4(CC3)OCCO4)cc(C)nc12 | 83 | 43 | 88 | 82 | 97
Cc1ccc(OC(F)F)c(NC(=O)Nc2cccc(C(F)(F)F)c2)c1 | 23 | 2.4* | 35* | 17 | 43
C=C(C)C(=O)OC1(C(F)(F)F)Oc2cc(C)ccc2NC1=O (centres undefined) | 106 | 1.5* | 17* | 97 | 15*
O=C(Nc1ccc2oc(-c3ccccc3Cl)nc2c1)c1cncc(Br)c1 | 75 | 18* | 66 | 66 | 17*
Nc1nc(Cl)nc2c1ncn2[C@@H]1O[C@H](CO)[C@@H](O)[C@H]1O | 31 | 18* | 78 | 58 | 45
CCCS(=O)(=O)c1nnnn1-c1cccc(OC)c1 | 1.4* | 1.1* | 12* | 1.3* | 32
CC(C)c1nc(SCC(=O)N2CCCc3ccccc32)c2c(=O)n(C)c(=O)n(C)c2n1 | 11 | 14* | 84 | 9 | 57
CC(NC(=O)Cc1ccccc1[N+](=O)[O-])c1ccccc1 (centres undefined) | 91 | · | · | 91 | ·
CCOC(=O)C1CCCN(C(=O)Cn2cnc3c2c(=O)n(C)c(=O)n3C)C1 (centres undefined) | 99 | 89 | 105 | 92 | 100
SMILES | HCT116 bCat-KO | H69AR inhibit | Fibroblast inh | HCT116 PTEN-null | HUVEC prolif 384
COC(=O)c1cc(C(=O)Nc2nnc(C3CC3)s2)cc([N+](=O)[O-])c1 | 82 | · | · | 80 | ·
CCOC(=O)CNS(=O)(=O)c1cc(-c2nnc(Nc3ccc4c(c3)OCO4)c3ccccc23)ccc1C | 3.6* | · | · | 3.5* | ·
O=c1cc(N2CCC3(CC2)OCCO3)[nH]c(=O)n1C1CCCCC1 | 92 | 69 | 94 | 100 | 99
Cc1ccc(C2(C(F)(F)F)NC(=O)N3CCN=C3S2)cc1 (centres undefined) | 61 | 22* | 63 | 66 | 82
S=C(N/N=C/c1ccccc1)N1CCOCC1 | 81 | · | · | 80 | ·
CCOP(=O)(OCC)C(NC(=O)Nc1ccc(Cl)cc1)C(=O)N(CC)CC (centres undefined) | 92 | · | · | 87 | ·
CCOc1cc(CNn2cn[nH]c2=S)cc(Cl)c1OCc1ccccc1F | 74 | · | · | 71 | ·
CCN(CC)Cc1nc2c(c(=O)[nH]1)C1(CCCCC1)Cc1ccccc1-2 | 78 | 59 | 90 | 84 | 100
Cc1ccc(S/C=C\C(=O)c2ccccc2)cc1 | 13 | 1.2* | 70 | 71 | 29*
O=C(NC(c1ccccc1)c1ccccc1)c1cccc(S(=O)(=O)NCc2ccccc2)c1 | 58 | · | · | 53 | ·
Cc1ccc(-c2noc(C3CCCN(S(=O)(=O)c4ccc5ccccc5c4)C3)n2)o1 (centres undefined) | 104 | 55 | 109 | 76 | 104
Cn1c(SCC(=O)N(C2CCCCC2)C2CCCCC2)nnc1-c1cccs1 | 71 | 20* | 75 | 69 | 81
Cc1cc(C)c2c(N)c3ccccc3nc2n1 | 2.9* | · | · | 3.2* | ·
C=CCNC(=O)COc1cc(C)ccc1C | 88 | · | · | 89 | ·
O=c1[nH]c(=O)n(Cc2ccccc2)c2nc(-c3ccc(Oc4ccc(F)cc4)c([N+](=O)[O-])c3)n(CCO)c12 | 0.8* | · | · | 1.1* | ·
Cc1cccc(-c2nnc3n2N=C(c2ccc(Br)cc2)CS3)c1 | · | 52 | 78 | · | 72
CCOc1ccc(/C=C/C(=O)c2cc(Br)ccc(=O)c2O)cc1 | 9 | · | · | 9 | ·
Cc1cc2nc(C3CCN(CC4COc5ccccc5O4)CC3)[nH]c2cc1C (centres undefined) | 58 | 33* | 91 | 67 | 5.9*
COc1cc(/C=C(/C(=O)c2cccs2)c2nc3ccccc3[nH]2)ccc1O | 3.8* | 2.0* | 11* | 2.0* | 38
CCOC(=O)c1c(C)c(C(=O)Nc2cc(F)ccc2F)c(C)n1C | 30 | 20* | 66 | 28 | 55
Cc1cccc(N2CCN(C(=O)c3cc4n(n3)C(C(F)(F)F)CC(c3ccco3)N4)CC2)c1C (centres undefined) | 2.2* | · | · | 3.5* | ·
CC(C)c1ccc(C2C3CSCC=C3C(C#N)=C(N)C2(C#N)C#N)cc1 (centres undefined) | 38 | 1.4* | 86 | 50 | 6.8*
CCOC(=O)c1nn(-c2ccccc2C)c2nc(-c3ccc(Cl)cc3)c(C#N)c(=O)n12 | 1.7* | · | · | 2.1* | ·
Cc1cc(C)n(-c2nc(Nc3ccccc3C(F)(F)F)nc(-n3nc(C)cc3C)n2)n1 | 2.9* | 8.1* | 27* | 3.5* | 15*
CNC(=O)/C(C#N)=C/c1c(N(Cc2ccccc2)Cc2ccccc2)nc2ccccn2c1=O | 66 | · | · | 62 | ·
